From ChEMBL document CHEMBL3124940, “Design, synthesis and biological evaluation of D-ring opened galantamine analogs as multifunctional anti-Alzheimer agents” (Eur J Med Chem, 2014)
The source made the active and inactive calls.

Assays:
Rattus norvegicus [1] = assay: Antialzheimer activity in Wistar rat scopolamine-induced cognition impairment model assessed as decrease in amount of errors plus baits not found during exploration at 1 umol/100 g body weight, ip treated for 5 mins prior to scopolamine-challenge measured after 20 to 120 mins by eight-arm radial maze test; type: functional, organism-based
Outline: (§1)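 Female 60-day-old Wistar rats (Han:Wist) trained in an eight-arm radial maze to error-free trials under 60 s on three consecutive days; each animal served as its own control. Test agent given i.p. in saline 5 min before scopolamine (0.05 mg/100 g b. wt., i.p. in saline). Errors plus baits not found after 10 min, and total searching time, recorded before and 20, 60, 120 min after scopolamine; n = 14, mean ± SEM.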

[2] = target: Amyloid-beta precursor protein (Homo sapiens) (UniProt P05067); assay: Inhibition of amyloid beta (1 to 42) aggregation (unknown origin) at 5 to 100 uM after 1 hr by thioflavin T fluorescence assay
Sequence of Amyloid-beta precursor protein (Homo sapiens) (P05067 whole entry): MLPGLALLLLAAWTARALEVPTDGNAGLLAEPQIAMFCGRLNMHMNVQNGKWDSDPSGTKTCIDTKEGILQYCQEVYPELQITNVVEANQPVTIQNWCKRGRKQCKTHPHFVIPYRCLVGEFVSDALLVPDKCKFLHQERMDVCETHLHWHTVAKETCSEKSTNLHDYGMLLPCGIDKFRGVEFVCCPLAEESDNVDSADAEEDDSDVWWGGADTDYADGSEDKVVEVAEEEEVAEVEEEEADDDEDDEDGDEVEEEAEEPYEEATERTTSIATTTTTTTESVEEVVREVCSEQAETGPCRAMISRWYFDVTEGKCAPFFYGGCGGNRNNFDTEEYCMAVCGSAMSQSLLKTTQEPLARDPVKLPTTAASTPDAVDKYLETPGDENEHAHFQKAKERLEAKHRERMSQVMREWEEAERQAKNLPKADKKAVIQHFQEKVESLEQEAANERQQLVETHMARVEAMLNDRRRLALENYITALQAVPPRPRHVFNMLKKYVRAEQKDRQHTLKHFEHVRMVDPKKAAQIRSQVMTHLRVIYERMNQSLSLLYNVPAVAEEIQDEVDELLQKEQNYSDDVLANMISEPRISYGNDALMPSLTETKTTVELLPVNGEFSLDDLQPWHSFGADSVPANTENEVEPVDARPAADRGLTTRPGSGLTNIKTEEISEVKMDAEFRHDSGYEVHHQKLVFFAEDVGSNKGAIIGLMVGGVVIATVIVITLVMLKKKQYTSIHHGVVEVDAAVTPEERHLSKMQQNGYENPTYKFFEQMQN
Outline: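 Aβ42 stock 200 μM in DMSO, centrifuged 12,000 rpm 10 min; supernatant used. ThT in 50 mM glycine-NaOH pH 8.5 then added. Fluorescence read at ex 430 / em 488 nm. Curcumin as positive control.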

PC-12 = assay: Neuroprotective activity in rat PC12 cells assessed as decrease in amyloid beta (1 to 42)-induced cytotoxicity at 0.08 to 10 uM after 24 hrs by MTT assay; type: functional, cell-based
Outline: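 PC12 cells grown in F-12 with 10% FBS, 37 °C, 5% CO2. Seeded at 2000 cells/well for 24 h. Aβ42 pretreated with HFIP, then brought to 100 μM in medium and held at 4 °C for 24 h. Compound (final […]–10 μM, DMSO <0.5%) given with Aβ42 (final 5 μM) for 24 h. MTT 4 h, formazan read at 540 nm. Expressed as % of control; three independent trials, mean ± SEM.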

Rattus norvegicus [3] = assay: Antialzheimer activity in Wistar rat scopolamine-induced cognition impairment model assessed as total exploration time at 1 umol/100 g body weight, ip treated for 5 mins prior to scopolamine-challenge by eight-arm radial maze test relative to control; type: functional; outline: as §1

COc1ccc2c3c1O[C@H]1C[C@@H](O)C=C[C@@]31CCN(C)C2
inactive: Activity (Rattus norvegicus [1]) | inhibition [2] | Activity (PC-12) | Activity (Rattus norvegicus [3])
